In ChEMBL document CHEMBL5352501, “Catalytic Degraders Effectively Address Kinase Site Mutations in EML4-ALK Oncogenic Fusions” (J Med Chem, 2023):
In brackets after ≈: the same amount, converted by molar mass. Activity calls are given as the source filed them. The rule behind the calls is not given here.

Tests used:
[1] = Microsomal stability in human liver microsomes assessed as intrinsic clearance at 1 uM and measured upto 60 mins in presence of NADPH by LC-MS/MSC analysis; format: ADME, Microsome; conditions: read-out: CLH
[2] = Solubility of the compound in FeSSIF at pH 5.0 incubated for 24 hrs under shaking condition by UPLC-UV/HPLC-UV analysis; format: physicochemical
[3] = Oral bioavailability in C57BL/J6 mouse at 10 mg/kg and measured upto 24 hrs by LC-MS/MS analysis; format: ADME, organism-based; conditions: in vivo
In short: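 Mouse PK was run with both oral and intravenous dosing, with 10 mg/kg as the study dose. Oral bioavailability was derived from comparing the two routes.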

[4] = tested on: Erythrocyte; experiment: Hemolytic activity in human RBC assessed as hemolysis incubated for 45 mins by absorbance based microplate reader analysis; format: toxicity, cell-based; conditions: 0.75 h
[5] = tested on: Erythrocyte; experiment: Hemolytic activity in mouse RBC assessed as hemolysis incubated for 45 mins by absorbance based microplate reader analysis; format: toxicity, cell-based; conditions: 0.75 h
[6] = tested on: BaF3; experiment: Antiproliferative activity against mouse Ba/F3 cells stably expressing HiBiT-tagged wild type EML4-ALK variant 3 assessed as cell growth inhibition incubated for 72 hrs by CellTiter-Glo assay; format: functional
In short: (§1)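 Ba/F3 cells stably expressing HiBiT-tagged EML4-ALK v3 (wild type or the named kinase-site mutant) were treated with compound for 72 h. Growth inhibition was reported as log GI50.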

[7] = tested on: BaF3; format: functional; conditions: Mus musculus, time 72 hrs
[8] = tested on: BaF3; experiment: Antiproliferative activity against mouse Ba/F3 cells stably expressing HiBiT-tagged EML4-ALK variant 3 G1202R mutant assessed as cell growth inhibition incubated for 72 hrs by CellTiter-Glo assay; format: functional; in short: as §1
[9] = tested on: BaF3; format: functional; conditions: Mus musculus, time 72 hrs; remark: listed apart in the source
[10] = tested on: BaF3; experiment: Antiproliferative activity against mouse Ba/F3 cells stably expressing HiBiT-tagged EML4-ALK variant 3 C1156Y mutant assessed as cell growth inhibition incubated for 72 hrs by CellTiter-Glo assay; format: functional; in short: as §1
[11] = tested on: HepG2; experiment: Induction of phospholipidosis in human HepG2 cells assessed as […] incubated for 48 hrs by Hoechst 33342 staining based imaging analysis; format: toxicity, cell-based; conditions: hepg2, 48 h
[12] = tested on: HepG2; experiment: Cytotoxicity against human HepG2 cells assessed as reduction in cell viability incubated for 48 hrs by Hoechst 33342 staining based imaging analysis; format: toxicity; conditions: hepg2, 48 h
[13] = Plasma protein binding in mouse; format: ADME, cell-free
[14] = Plasma protein binding in human; format: ADME, cell-free
[15] = tested on: Mus musculus; format: functional, organism-based; conditions: BALB/c, BaF3, dose 10.0 mg/kg, route po, time 14.0 day
[16] = tested on: Mus musculus; format: functional, organism-based; conditions: BALB/c, BaF3, dose 10.0 mg/kg, route po, time 14.0 day; remark: listed apart in the source
[17] = tested on: BaF3; format: functional; conditions: Mus musculus, BaF3, 336 h, route po, time 14 day, read-out: TGI
[18] = Microsomal stability in human liver microsomes at 1 uM measured upto 60 mins in presence of NADPH by LC-MS/MSC analysis; format: ADME, Microsome; conditions: 1 h

Compound	microsomal CLint at 1 µM [1]	F [3]	Activity [4]	Activity [5]	GI50 [6]	GI50 [7]	GI50 [8]	GI50 ([9]; read-out: pGI50 (converted))	GI50 [10]	further results
COc1cc(CCNCCCCCC#Cc2cccc3c2CN(C2CCC(=O)NC2=O)C3=O)c(C)cc1Nc1ncc(Cl)c(Nc2ccccc2S(=O)(=O)C(C)C)n1 (centres undefined)	39 µL/min/mg	0.2%	Toxic	Toxic						solubility thermodynamic at 24 h [2]: 686 µM (≈ 567 µg/mL)
COc1cc(CCNCCCCCC#Cc2cccc3c2C(=O)N(C2CCC(=O)NC2=O)C3=O)c(C)cc1Nc1ncc(Cl)c(Nc2ccccc2S(=O)(=O)C(C)C)n1 (centres undefined)	59 µL/min/mg		Toxic	Toxic						
COc1cc(N2CCC(N3CCN(C)CC3)CC2)ccc1Nc1ncc(Cl)c(Nc2ccccc2P(C)(C)=O)n1 [BRIGATINIB]					12.6 nM	39.8 nM	251 nM	200 nM	39.8 nM	
C[C@@H](Oc1cc(-c2cnn(C3CCNCC3)c2)cnc1N)c1c(Cl)ccc(F)c1Cl [CRIZOTINIB]					1000 nM	2000 nM	2000 nM	2000 nM	2000 nM	
COc1cc(C2CCN(CC#Cc3ccc4c(c3)CN(C3CCC(=O)NC3=O)C4=O)CC2)c(C)cc1Nc1ncc(Cl)c(Nc2ccccc2S(=O)(=O)C(C)C)n1 (centres undefined)	14.8 µL/min/mg									
COc1cc(C2CCN(CC3CN(c4ccc5c(c4)C(=O)N(C4CCC(=O)NC4=O)C5=O)C3)CC2)c(C)cc1Nc1ncc(Cl)c(Nc2ccccc2S(=O)(=O)C(C)C)n1 (centres undefined)	8 µL/min/mg	28%	Non-Toxic	Non-Toxic	3.16 nM	3.16 nM	19.9 nM	10 nM	19.9 nM	solubility thermodynamic at 24 h [2]: 122 µM (≈ 104 µg/mL); Activity [11]: Toxic; Activity [12]: Toxic; GI50 ([9]; read-out: GI50): 10 nM; PPB [13]: > 99.9%; PPB [14]: > 99.9%; Activity [15]: Active; Activity [16]: Active; inhibition in vivo at 10 mg/kg [17]: 33%
CCc1cc2c(cc1N1CCN(CC3CN(c4ccc5c(c4)C(=O)N(C4CCC(=O)NC4=O)C5=O)C3)CC1)C(C)(C)c1[nH]c3cc(C#N)ccc3c1C2=O (centres undefined)		48%								Stability [18]: Stable
